The term IC50 denotes the concentration that gives 50% inhibition. In general, Vmax refers to the top rate of the reaction or transport when substrate is in excess.

In series [1] the test system is LS174T. Nature of the series: The compound was evaluated for the cytotoxicity towards LS174T cells. It counts as functional, cell-based. Particulars: Homo sapiens. In a few lines: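 LS174T human colon adenocarcinoma cells (CEA-expressing) exposed to graded inhibitor, 0.01–500 μM in medium, for 1 h at 37 °C. Cells were washed once, grown a further 6 days, and survival was read by SRB assay to give IC50.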

The nature of series [2]: The compound was evaluated for the apparent Vmax through Lineweaver-Burke Plot of MTX turnover by CPG2 at a concentration of 0.5 (uM). The series is classed as ADME. In a few lines:
(§1)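 CPG2 (10 μL of 28.66 μg/mL stock) in a 1-mL cuvette; reaction started with 990 μL methotrexate (3.077–70 μM) alone or with inhibitor at fixed 0.5 or 1.0 μM (final). Buffer was 0.1 M Tris-HCl pH 7.3, 0.1 mM ZnCl2, 37 °C. A320 decrease over 0–60 s gave initial velocities; apparent Vmax came from Lineweaver–Burk plots.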

Series [3] can be described thus: The compound was evaluated for the apparent Vmax through Lineweaver-Burke Plots of MTX turnover by CPG2 at a concentration of 0 (uM). It counts as ADME. In a few lines:
as §1

Series [4] is described as follows: The compound was evaluated for the apparent Vmax through Lineweaver-Burke Plots of MTX turnover by CPG2 at a concentration of 1 (uM). The series is classed as ADME. In a few lines: as §1
In series [5] the test system is LS174T. Nature of the series: Cytotoxicity in conjugate with 2-(4-Methoxy-phenylsulphanylcarbonylamino)-pentanedioic acid at a concentration of 50 micuM against LS174T cells. It counts as functional, cell-based. Conditions: Homo sapiens.
Series [6] has as its system LS174T. Nature of the series: Cytotoxicity in conjugate with F(ab')2-A5B7-CPG2 and 2-(4-Methoxy-phenylsulphanylcarbonylamino)-pentanedioic acid at a concentration of 25 uM against LS174T cells. The series is classed as functional, cell-based. Conditions: Homo sapiens. In a few lines:
(§2)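 LS174T human colon adenocarcinoma cells (CEA-expressing) were exposed to F(ab')2-A5B7-CPG2 conjugate (3.32 μg/mL, 0.505 U/mL) for 1 h at 37 °C and washed twice to remove unbound conjugate. They were then exposed for 1 h at 37 °C to graded prodrug plus the stated fixed CPG2 inhibitor level (25 or 50 μM). After a wash, cells grew 6 days; survival was measured by SRB assay.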

The test system of series [7] is LS174T. Nature of the series: Cytotoxicity in conjugate with F(ab')2-A5B7-CPG2 and 2-(4-Methoxy-phenylsulphanylcarbonylamino)-pentanedioic acid at a concentration of 50 uM against LS174T cells. It counts as functional, cell-based. Particulars: Homo sapiens. In a few lines: as §2
In series [8] the test system is LS174T. Nature of the series: The compound was evaluated for the cytotoxicity in conjugate with F(ab')2-A5B7-CPG2 against LS174T cells. The series is classed as functional, cell-based. Conditions: Homo sapiens. The gist of the method:
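They then received graded prodrug (0.01–500 μM in medium) for 1 h at 37 °C to generate the phenol mustard in situ. After a wash and a further 6 days, survival was measured by SRB assay.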

The subject of series [9] is LS174T. Put plainly: The compound was evaluated for the cytotoxicity with the compound alone against LS174T cells. Conditions: Homo sapiens. It counts as functional, cell-based. The gist of the method: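 LS174T cells were exposed to graded compound alone (0.01–500 μM in medium) for 1 h at 37 °C, with no conjugate. Cells were washed once with medium and cultured a further 6 days. Survival was measured by sulforhodamine B (SRB) assay.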

SMILES strings stand for the structures.

Regarding `COc1cccc(SC(=O)NC(CCC(=O)O)C(=O)O)c1` (stereo not given), the IC50 in the series on LS174T [1] is more than 500 µM.
On to `COc1ccc(SC(=O)N[C@H](CCC(=O)O)C(=O)O)cc1`, for which the values for the Vmax in series [2], in series [3] and in series [4] were 47.7 µM/min, 80 µM/min and 42.3 µM/min, respectively. The compound also displayed an IC50 with LS174T [1] of more than 500 µM.
The compound `Nc1ccc(SC(=O)NC(CCC(=O)O)C(=O)O)cc1` (stereo not given) came in with an IC50 in the series on LS174T [1] of 416 µM.
Same read-out and setting: in the case of `Nc1cccc(SC(=O)NC(CCC(=O)O)C(=O)O)c1` (stereo not given) it was more than 500 µM.
Consider `Cc1cccc(SC(=O)NC(CCC(=O)O)C(=O)O)c1` (stereo not given), for which the IC50 in the series with LS174T [1] was more than 500 µM.
The same measure, in the same setting: the result for `COc1ccc(SC(=O)N[C@@H](CCC(=O)O)C(=O)O)cc1` reads more than 500 µM.
Turning to `O=C(O)CCC(NC(=O)Oc1ccc(N(CCCl)CCCl)cc1)C(=O)O` (stereo not given), the IC50 in the series with LS174T [5] was determined as 24 µM; in the series on LS174T [6], 3.3 µM; with LS174T [7], 16.2 µM; in the series with LS174T [8], 0.8 µM; in the series on LS174T [9], 23.2 µM.
In turn, `Cc1ccc(SC(=O)NC(CCC(=O)O)C(=O)O)cc1` (stereo not given) gave an IC50 in the series on LS174T [1] of more than 500 µM.
